Series [1] addresses Acetylcholinesterase (Electrophorus electricus, UniProt O42275). Briefly: Inhibition of electric eel AChE using acetylthiocholine iodide incubated for 15 mins as substrate by Ellman's method. Background: Ellman's reagent forms a yellow product with free thiols.
Series [2] can be described thus: Selectivity index, ratio of IC50 for equine serum BuChE using S-butyrylthiocholine chloride as substrate to IC50 for electric eel AChE using acetylthiocholine iodide as substrate by Ellman's method. The method in brief: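 Selectivity index is IC50(eqBuChE)/IC50(EeAChE). Both IC50s come from the modified Ellman method, using Electrophorus electricus AChE and equine serum BuChE. Each IC50 is the mean of three independent experiments, each run in triplicate.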

Series [3] addresses Cholinesterase (Equus caballus, UniProt P81908). Briefly: Inhibition of equine serum BuChE using S-butyrylthiocholine chloride as substrate incubated for 15 mins by Ellman's method. The method in brief: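 Modified Ellman method using equine serum BuChE. […] Values are the mean of three independent experiments, each run in triplicate, with SD.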
Series [4] concerns the target T1, Amine oxidase [flavin-containing] B (Homo sapiens, UniProt P27338).
T1 sequence (P27338 whole entry): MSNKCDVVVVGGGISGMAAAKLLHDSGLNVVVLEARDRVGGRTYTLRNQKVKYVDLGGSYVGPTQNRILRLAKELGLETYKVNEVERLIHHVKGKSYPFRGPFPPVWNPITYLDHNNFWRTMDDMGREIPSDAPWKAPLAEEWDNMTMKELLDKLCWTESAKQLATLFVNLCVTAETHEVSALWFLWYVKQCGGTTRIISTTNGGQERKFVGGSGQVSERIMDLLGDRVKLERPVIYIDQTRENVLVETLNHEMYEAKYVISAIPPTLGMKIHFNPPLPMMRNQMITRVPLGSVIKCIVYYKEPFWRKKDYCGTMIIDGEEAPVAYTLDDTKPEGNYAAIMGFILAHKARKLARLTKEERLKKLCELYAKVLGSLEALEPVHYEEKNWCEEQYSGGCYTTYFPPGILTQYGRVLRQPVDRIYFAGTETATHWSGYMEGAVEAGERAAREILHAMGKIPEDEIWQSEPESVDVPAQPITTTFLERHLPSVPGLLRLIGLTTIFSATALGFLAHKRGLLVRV
Briefly: Inhibition of human recombinant MAO-B using kynuramine as substrate measured after 30 mins by fluorimetric assay.

For series [5], the target named is T2, MAO-A (Homo sapiens, UniProt P21397).
T2 sequence (P21397 whole entry): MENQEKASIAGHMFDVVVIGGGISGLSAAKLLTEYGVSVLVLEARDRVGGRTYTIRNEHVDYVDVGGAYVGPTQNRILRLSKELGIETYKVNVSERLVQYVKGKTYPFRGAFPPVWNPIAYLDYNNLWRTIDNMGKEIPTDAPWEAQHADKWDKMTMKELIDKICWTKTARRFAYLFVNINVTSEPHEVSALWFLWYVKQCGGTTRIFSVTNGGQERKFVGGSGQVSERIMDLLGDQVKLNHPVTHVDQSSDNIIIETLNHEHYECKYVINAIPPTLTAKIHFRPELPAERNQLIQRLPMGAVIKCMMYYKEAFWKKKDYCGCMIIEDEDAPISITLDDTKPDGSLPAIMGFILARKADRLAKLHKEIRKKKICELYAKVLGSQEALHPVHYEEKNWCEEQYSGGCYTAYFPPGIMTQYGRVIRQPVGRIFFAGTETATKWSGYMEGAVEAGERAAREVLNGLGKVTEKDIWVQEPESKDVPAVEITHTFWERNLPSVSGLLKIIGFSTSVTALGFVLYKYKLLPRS
In words: Inhibition of human recombinant MAO-A using kynuramine as substrate at 10 uM measured after 30 mins by fluorimetric assay relative to control. Particulars: probe kynuramine.

Series [6] in a line: Metal chelating activity assessed as mole fraction of the compound required for Cu2+ -compound complex formation at stoichiometry ratio of 1:1 at 37.5 uM measured after 30 mins in presence of 3.75 to 93.75 uM CuCl2 by UV-vis spectrophotometric analysis. The method in brief: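 Cu2+ complex stoichiometry determined by the molar ratio method. Ascending amounts of CuCl2 were added to the test compound, at a final concentration of 37.5 μM. Absorbance was plotted against mole fraction, and the stoichiometry was taken from the intersection of two fitted straight lines. The final Cu2+ concentration started at 3.75 μM.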

Series [7] in a line: Metal chelating activity assessed as Fe2+-compound complex formation at 37.5 uM measured after 30 mins in presence of 37.5 uM FeSO4 by UV-vis spectrophotometric analysis.
Series [8] has as its target Acetylcholinesterase (Electrophorus electricus) (UniProt O42275). In words: Mixed inhibition of electric eel AChE at 1.5 to 6 uM preincubated with enzyme for 15 mins followed by substrate addition using acetylthiocholine iodide as substrate by double reciprocal Lineweaver-Burk plot analysis.
Series [9] in a line: Metal chelating activity assessed as Cu2+-compound complex formation measured as red shift in absorption spectra at 37.5 uM measured after 30 mins in presence of 37.5 uM CuCl2 by UV-vis spectrophotometric analysis.
Series [10] can be described thus: Metal chelating activity assessed as Al3+-compound complex formation at 37.5 uM measured after 30 mins in presence of 37.5 uM AlCl3 by UV-vis spectrophotometric analysis.
A short description of series [11]: Permeability of the compound at 100 ug/ml measured after compound dilution in PBS/EtOH buffer (70:30) by PAMPA-BBB assay. (In PAMPA a lipid-coated filter parts donor from acceptor wells.)
Series [12] can be described thus: Metal chelating activity assessed as Zn2+-compound complex formation at 37.5 uM measured after 30 mins in presence of 37.5 uM ZnCl2 by UV-vis spectrophotometric analysis.
Series [13] deals with Cholinesterase (Equus caballus) (UniProt P81908). In words: Inhibition of equine serum BuChE using S-butyrylthiocholine chloride as substrate at 50 uM incubated for 15 mins by Ellman's method relative to control.
Sequence of Cholinesterase (Equus caballus) (P81908 whole entry): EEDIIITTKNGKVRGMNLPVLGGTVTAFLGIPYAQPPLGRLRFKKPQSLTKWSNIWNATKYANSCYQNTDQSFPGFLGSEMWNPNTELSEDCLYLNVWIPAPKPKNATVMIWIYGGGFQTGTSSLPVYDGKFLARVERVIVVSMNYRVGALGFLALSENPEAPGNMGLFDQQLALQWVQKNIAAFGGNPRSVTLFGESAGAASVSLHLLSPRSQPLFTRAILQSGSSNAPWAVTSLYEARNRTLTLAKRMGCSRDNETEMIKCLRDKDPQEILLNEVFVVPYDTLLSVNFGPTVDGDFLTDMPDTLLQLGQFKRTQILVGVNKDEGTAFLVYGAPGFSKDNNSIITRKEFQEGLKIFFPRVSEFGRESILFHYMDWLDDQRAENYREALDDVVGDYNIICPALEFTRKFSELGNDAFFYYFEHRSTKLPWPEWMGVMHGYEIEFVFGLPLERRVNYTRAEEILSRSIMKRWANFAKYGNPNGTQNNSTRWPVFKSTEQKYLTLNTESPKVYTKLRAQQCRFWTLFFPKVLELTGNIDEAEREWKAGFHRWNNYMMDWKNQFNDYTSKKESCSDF
For series [14], the target named is T3, Amine oxidase [flavin-containing] A (Homo sapiens, UniProt P21397).
T3 sequence (P21397 whole entry): T2 sequence (P21397 whole entry)
Briefly: Inhibition of human recombinant MAO-A using kynuramine as substrate measured after 30 mins by fluorimetric assay. In outline:
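Recombinant human MAO-A inhibition measured by a fluorimetric assay. Each value is the mean of three independent experiments, each run in triplicate, with SD reported.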

Active and inactive are the calls of the source. No cut-off for these calls is given here. Where only a bound is given, the exact number is not on record here.

Sequence of Cholinesterase (P81908 whole entry): as above
Sequence of Acetylcholinesterase (O42275 whole entry): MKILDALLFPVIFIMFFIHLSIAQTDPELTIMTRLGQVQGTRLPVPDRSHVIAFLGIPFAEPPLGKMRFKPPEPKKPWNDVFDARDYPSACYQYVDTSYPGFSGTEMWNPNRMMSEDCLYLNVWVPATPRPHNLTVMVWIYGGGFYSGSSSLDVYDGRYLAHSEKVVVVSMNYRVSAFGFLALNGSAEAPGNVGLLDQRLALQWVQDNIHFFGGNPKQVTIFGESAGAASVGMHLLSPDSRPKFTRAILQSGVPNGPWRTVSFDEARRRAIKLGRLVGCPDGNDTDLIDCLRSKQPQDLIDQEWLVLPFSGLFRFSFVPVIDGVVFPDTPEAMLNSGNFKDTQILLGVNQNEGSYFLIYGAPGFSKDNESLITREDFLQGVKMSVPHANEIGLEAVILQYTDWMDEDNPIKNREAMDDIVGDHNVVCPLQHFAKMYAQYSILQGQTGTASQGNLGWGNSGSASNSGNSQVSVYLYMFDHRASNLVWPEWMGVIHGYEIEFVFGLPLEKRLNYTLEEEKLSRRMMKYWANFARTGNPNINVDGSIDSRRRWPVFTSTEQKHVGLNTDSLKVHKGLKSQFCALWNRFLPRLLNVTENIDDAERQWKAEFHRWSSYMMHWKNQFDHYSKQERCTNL
Sequence of Acetylcholinesterase (Electrophorus electricus) (O42275 24-633 limits assumed): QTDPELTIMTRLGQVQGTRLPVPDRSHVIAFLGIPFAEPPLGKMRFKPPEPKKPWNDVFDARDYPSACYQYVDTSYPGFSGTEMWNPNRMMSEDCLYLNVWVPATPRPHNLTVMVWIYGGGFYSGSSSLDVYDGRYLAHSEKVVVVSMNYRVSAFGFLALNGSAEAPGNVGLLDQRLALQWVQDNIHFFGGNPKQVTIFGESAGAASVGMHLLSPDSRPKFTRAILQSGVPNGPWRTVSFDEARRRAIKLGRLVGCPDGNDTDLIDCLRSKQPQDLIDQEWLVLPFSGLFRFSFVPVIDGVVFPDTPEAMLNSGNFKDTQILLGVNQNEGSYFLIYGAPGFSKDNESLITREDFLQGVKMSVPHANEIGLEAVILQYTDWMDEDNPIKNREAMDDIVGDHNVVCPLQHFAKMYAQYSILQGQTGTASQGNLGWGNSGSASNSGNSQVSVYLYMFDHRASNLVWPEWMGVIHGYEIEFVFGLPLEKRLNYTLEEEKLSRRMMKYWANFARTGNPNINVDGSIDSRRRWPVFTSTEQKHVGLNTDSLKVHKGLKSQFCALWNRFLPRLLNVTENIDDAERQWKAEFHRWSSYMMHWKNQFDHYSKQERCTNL

The term IC50 denotes the point on the concentration scale where inhibition reaches its midpoint. By inhibition is commonly meant the change of the read-out against control, counted positive when it falls. As usually defined, the Papp is a coefficient for how fast a substance crosses the barrier. Low readings indicate slow passage, high ones fast passage. For `CCN(CCCCOc1ccc(C(C)=O)c(O)c1)Cc1ccccc1`, the values for the IC50 in [1], in [3] and in series [4] were 2.9 µM, 34.6 µM and 16.6 µM, respectively. The Ratio IC50 in [2] stood at 11.9. For the same molecule, in series [5], the inhibition at 0.5 h, 10 µM was less than 10%. Also, the Ratio (mole fraction) in [6] came out at 0.97. The outcome in series [7], in series [10] and in [12] was inactive. In series [8], the inhibition entry is “Active”. The result in series [9] was Active. In [11], this molecule displayed a Papp at 100 ug/ml of 15.1 ×10⁻⁶ cm/s.
As for `CC(=O)c1ccc(OCCCCCCCCCCN2CCN(Cc3ccccc3)CC2)cc1O`, the IC50 in [1] is 6.9 µM; in [4], 17.3 µM; in series [14], 19.8 µM. The same molecule displayed an inhibition in series [13] of 15.1%.
As for `CC(=O)c1ccc(OCCN2CCN(Cc3ccccc3)CC2)cc1O`, the values for the IC50 in [1], in [4] and in series [14] were 6.6 µM, 10.2 µM and 26.1 µM, respectively. The inhibition in [13] amounted to 11.2%. The molecule further registered a Papp at 100 ug/ml in series [11] of 17.4 ×10⁻⁶ cm/s.
Regarding `CC(=O)c1ccc(OCCCCCCCCCN2CCN(Cc3ccccc3)CC2)cc1O`, the IC50 stood at 6.7 µM in series [1], 19.8 µM in series [3], 21.6 µM in series [4] and 19.7 µM in series [14]. Also, the Ratio IC50 in series [2] was found to be 2.9.
The corresponding values for `CC(=O)c1ccc(OCCCN2CCC(c3ccccc3)CC2)cc1O` are 13.4 µM, 29.4 µM, 19.8 µM, 24.7 µM and 2.2.
As to `CCN(CCCCCOc1ccc(C(C)=O)c(O)c1)Cc1ccccc1`, the IC50 came out at 5.2 µM in series [1], 37.2 µM in series [3] and 29.8 µM in [4]. In series [2], the Ratio IC50 was determined as 7.1. Besides, in series [5], the inhibition at 0.5 h, 10 µM was less than 10%.
With `CC(=O)c1ccc(OCCCN2CCC(Cc3ccccc3)CC2)cc1O`, the IC50 is 11.7 µM in [1], 63.1 µM in [3] and 18.7 µM in series [4]. Besides, in [2], the Ratio IC50 was 5.4. For the same molecule, the inhibition at 0.5 h, 10 µM in series [5] was less than 10%.
On to `CCN(CCCCCCCCCCOc1ccc(C(C)=O)c(O)c1)Cc1ccccc1`, for which the IC50 in [1] turned out to be 6.5 µM; in series [3], 50.7 µM; in series [4], 23.4 µM. For the same molecule, the Ratio IC50 in series [2] came out at 7.8. Also, the inhibition at 0.5 h, 10 µM in series [5] was less than 10%.
As to `CC(=O)c1ccc(OCCCCCCN2CCc3ccccc3C2)cc1O`, the IC50 in series [1] came out at 9.2 µM; in [3], 32.6 µM; in series [4], 26.9 µM; in series [14] it was 21.2 µM. The Ratio IC50 in series [2] is 3.5.
With `CC(=O)c1ccc(OCCCCCCN2CCC(Cc3ccccc3)CC2)cc1O`, the IC50 was found to be 7.1 µM in series [1], 66.9 µM in [3], 15.8 µM in series [4] and 22.1 µM in series [14]. Further, the Ratio IC50 in series [2] stood at 9.4.
Regarding `CC(=O)c1ccc(OCCCCN2CCc3ccccc3C2)cc1O`, the IC50 was 5.9 µM in series [1], 47.5 µM in series [3] and 12.8 µM in [4]. Also, the Ratio IC50 in series [2] amounted to 8.1. In addition, the inhibition at 0.5 h, 10 µM in series [5] is 6.3%.
The matching figures for `CCN(CCCCCCCCCCCCOc1ccc(C(C)=O)c(O)c1)Cc1ccccc1`: 7.7 µM, 38.9 µM, 33.1 µM, 5 and less than 10%.

Values taken from ChEMBL document CHEMBL4351031, “The development of 2-acetylphenol-donepezil hybrids as multifunctional agents for the treatment of Alzheimer's disease” (Bioorg Med Chem Lett, 2019).
